Test results as given in paper PMC6104635 (ACS chemical neuroscience, 2018).
Residue numbers refer to the chain shown, from its start. Several values for one entry are separate records, joined by “and”; a condition that tells them apart may be missing. Equal values may be shown once. Read-outs that look alike come from different tables or passages of the source.

Legend:
[1] = plasma protein binding, human; type: in vitro ADME
[2] = molecular target: T1, human M5 (Homo sapiens, UniProt P08912); assay: calcium mobilization assay, hM5-CHO cells, FDSS7000; type: cell-based
T1 sequence (P08912 1-532): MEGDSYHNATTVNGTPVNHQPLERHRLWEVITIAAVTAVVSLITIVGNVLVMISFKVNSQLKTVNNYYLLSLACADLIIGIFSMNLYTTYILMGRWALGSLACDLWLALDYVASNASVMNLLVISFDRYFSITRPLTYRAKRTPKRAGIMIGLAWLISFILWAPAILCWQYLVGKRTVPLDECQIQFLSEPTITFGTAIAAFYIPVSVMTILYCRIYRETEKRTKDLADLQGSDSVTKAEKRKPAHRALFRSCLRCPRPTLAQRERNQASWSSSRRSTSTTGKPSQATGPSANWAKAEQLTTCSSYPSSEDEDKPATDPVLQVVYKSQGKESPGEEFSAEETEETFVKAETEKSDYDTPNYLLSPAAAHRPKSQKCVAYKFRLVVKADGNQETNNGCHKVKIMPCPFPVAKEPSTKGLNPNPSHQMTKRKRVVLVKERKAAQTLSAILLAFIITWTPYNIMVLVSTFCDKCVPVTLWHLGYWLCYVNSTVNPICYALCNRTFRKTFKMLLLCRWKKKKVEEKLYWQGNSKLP
Procedure, shortened: (§1)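 CHO cells stably expressing human or rat M5 were grown in Ham's F-12 with 10% FBS, 20 mM HEPES and 500 μg/mL G418 (37 °C, 5% CO2), then plated at 20 000 cells/well without G418 the day before. Cells were loaded with 1.15 μM Fluo-4 AM for 45 min at 37 °C in HBSS, 20 mM HEPES and 2.5 mM probenecid. Test compound was given as a 10-point 1:3 series from 30 μM final for 2.5 min, then ACh EC20 for 1 min, with calcium read on FDSS7000. EC50 and efficacy came from a four-parameter logistic fit.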

[3] = rat brain distribution; type: in vivo; details: male, Sprague-Dawley, brain and plasma
Procedure, shortened: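 Male Sprague–Dawley rats received a single IV or IP cassette dose of 0.20–0.25 mg/kg, with n = 1 animal per cassette. Vehicle was ethanol/PEG400/DMSO, with excipient levels adjusted for solubility, at 0.5 mL/kg iv or 3 mL/kg ip. Plasma and brain were sampled nonserially and quantified by LC-MS/MS (positive ESI, MRM).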

[4] = metabolite identification in rat hepatic microsomes; type: in vitro ADME; details: rat and human hepatic microsomes, result in words
Procedure, shortened: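 Test compound was incubated with rat hepatic microsomes, run alongside human microsomes. Metabolite structures were proposed from LC-UV/MSn data, and major metabolites were assigned by relative peak areas.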

[5] = molecular target: T2, rat M5 (Rattus norvegicus, UniProt P08911); assay: calcium mobilization assay, rM5-CHO cells, FDSS7000; type: cell-based; details: functional calcium assay, n = 3
T2 sequence (P08911 1-531): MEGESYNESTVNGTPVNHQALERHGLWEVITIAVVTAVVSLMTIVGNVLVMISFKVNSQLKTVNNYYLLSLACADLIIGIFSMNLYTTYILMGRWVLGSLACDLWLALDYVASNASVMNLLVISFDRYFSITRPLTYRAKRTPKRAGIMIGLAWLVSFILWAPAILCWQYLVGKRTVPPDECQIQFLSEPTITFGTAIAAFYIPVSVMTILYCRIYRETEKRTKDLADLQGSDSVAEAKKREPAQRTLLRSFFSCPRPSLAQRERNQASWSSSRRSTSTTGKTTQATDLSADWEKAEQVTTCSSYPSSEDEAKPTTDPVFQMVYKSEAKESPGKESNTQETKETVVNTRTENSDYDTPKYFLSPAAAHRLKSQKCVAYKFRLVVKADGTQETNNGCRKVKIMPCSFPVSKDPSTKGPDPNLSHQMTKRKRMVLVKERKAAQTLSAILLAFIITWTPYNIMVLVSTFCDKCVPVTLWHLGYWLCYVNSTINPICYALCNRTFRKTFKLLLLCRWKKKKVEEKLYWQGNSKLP
Procedure, shortened: as §1

[6] = hepatic microsomal intrinsic clearance, human; type: in vitro ADME; details: based on microsomal intrinsic clearance (CLint)
[7] = brain homogenate binding, rat; type: in vitro ADME
[8] = plasma protein binding, rat; type: in vitro ADME
[9] = molecular target: human M3 (Homo sapiens, UniProt P20309); assay: mAChR selectivity, PAM activity at human M3; type: cell-based
[10] = molecular target: T3, human M2 (Homo sapiens, UniProt P08172); assay: mAChR selectivity, PAM activity at human M2; type: cell-based; details: result in words
T3 sequence (P08172 1-466): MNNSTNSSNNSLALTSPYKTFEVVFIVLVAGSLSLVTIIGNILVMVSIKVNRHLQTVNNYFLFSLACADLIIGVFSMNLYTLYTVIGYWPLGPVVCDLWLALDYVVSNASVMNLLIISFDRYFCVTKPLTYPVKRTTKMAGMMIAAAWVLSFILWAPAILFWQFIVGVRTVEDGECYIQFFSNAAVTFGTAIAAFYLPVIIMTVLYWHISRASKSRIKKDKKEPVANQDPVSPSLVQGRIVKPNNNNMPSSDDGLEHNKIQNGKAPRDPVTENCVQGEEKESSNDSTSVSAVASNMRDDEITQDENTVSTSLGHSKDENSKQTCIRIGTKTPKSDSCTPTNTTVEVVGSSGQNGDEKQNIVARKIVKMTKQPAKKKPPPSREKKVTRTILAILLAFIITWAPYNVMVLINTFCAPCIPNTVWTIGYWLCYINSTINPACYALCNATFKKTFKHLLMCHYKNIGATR

[11] = molecular target: T4, human M1 (Homo sapiens, UniProt P11229); assay: mAChR selectivity, PAM activity at human M1; type: cell-based
T4 sequence (P11229 1-460): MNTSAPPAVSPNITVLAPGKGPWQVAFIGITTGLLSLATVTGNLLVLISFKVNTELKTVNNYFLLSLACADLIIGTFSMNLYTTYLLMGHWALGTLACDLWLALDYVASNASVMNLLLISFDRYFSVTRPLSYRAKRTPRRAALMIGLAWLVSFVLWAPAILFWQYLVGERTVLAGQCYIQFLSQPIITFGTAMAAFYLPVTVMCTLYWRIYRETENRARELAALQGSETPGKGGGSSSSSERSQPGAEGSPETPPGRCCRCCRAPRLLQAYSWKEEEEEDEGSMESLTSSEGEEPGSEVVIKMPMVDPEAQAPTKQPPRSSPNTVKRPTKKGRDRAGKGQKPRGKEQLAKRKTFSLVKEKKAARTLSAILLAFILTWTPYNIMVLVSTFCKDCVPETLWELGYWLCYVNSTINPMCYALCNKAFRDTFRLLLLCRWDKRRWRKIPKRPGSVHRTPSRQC

[12] = molecular target: T5, rat M1 (Rattus norvegicus, UniProt P08482); assay: mAChR selectivity, PAM activity at rat M1; type: cell-based
T5 sequence (P08482 1-460): T4 sequence (P11229 1-460) with A5V, T254S, P309S, R320K, A337G, I413V

[13] = molecular target: rat M3 (Rattus norvegicus, UniProt P08483); assay: mAChR selectivity, PAM activity at rat M3; type: cell-based
[14] = molecular target: T6, rat M2 (Rattus norvegicus, UniProt P10980); assay: mAChR selectivity, PAM activity at rat M2; type: cell-based; details: result in words
T6 sequence (P10980 1-466): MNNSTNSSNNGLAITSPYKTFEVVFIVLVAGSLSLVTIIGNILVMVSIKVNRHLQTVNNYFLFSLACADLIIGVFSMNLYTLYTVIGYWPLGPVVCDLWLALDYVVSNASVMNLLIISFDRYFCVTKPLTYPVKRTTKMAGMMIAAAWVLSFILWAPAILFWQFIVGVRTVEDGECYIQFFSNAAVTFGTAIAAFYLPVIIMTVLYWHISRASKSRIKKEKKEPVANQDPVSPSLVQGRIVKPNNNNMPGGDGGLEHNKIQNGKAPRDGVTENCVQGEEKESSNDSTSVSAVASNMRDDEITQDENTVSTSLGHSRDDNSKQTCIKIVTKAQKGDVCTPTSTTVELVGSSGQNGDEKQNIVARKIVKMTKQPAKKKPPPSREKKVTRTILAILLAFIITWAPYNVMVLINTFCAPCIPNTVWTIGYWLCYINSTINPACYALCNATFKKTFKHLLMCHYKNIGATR

[15] = molecular target: T7, rat M4 (Rattus norvegicus, UniProt P08485); assay: mAChR selectivity, PAM activity at rat M4; type: cell-based
T7 sequence (P08485 1-478): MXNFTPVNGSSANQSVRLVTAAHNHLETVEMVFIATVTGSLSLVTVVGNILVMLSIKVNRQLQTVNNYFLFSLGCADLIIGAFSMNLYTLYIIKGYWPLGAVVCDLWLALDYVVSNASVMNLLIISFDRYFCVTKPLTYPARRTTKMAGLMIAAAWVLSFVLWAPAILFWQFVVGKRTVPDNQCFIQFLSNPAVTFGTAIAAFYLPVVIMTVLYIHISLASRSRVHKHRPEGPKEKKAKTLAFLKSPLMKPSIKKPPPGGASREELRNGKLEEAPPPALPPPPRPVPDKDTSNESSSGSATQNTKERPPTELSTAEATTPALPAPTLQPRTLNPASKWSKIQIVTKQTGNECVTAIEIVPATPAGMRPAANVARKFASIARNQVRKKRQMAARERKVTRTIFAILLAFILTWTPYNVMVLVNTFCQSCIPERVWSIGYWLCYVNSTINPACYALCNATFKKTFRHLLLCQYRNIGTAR

[16] = molecular target: T8, human M4 (Homo sapiens, UniProt P08173); assay: mAChR selectivity, PAM activity at human M4; type: cell-based; details: result in words
T8 sequence (P08173 1-479): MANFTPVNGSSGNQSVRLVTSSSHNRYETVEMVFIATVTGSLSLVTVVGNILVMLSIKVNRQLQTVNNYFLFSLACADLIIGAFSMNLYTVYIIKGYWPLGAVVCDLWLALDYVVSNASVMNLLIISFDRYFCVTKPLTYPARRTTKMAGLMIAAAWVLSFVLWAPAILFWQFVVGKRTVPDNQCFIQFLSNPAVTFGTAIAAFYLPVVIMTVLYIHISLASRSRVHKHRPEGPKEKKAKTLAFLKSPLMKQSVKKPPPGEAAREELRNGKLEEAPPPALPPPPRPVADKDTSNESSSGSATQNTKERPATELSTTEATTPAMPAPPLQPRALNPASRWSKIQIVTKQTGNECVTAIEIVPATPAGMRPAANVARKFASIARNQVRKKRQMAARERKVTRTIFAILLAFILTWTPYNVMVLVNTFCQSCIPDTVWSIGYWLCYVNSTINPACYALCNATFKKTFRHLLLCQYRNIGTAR

[17] = test system: hM5; details: read-out: hM5 EC50; 96 well-format FlexStation II, initial optimization; cited from earlier work
[18] = PAM, functional calcium assay, n = 3

Sequence of human M3 (P20309 whole entry): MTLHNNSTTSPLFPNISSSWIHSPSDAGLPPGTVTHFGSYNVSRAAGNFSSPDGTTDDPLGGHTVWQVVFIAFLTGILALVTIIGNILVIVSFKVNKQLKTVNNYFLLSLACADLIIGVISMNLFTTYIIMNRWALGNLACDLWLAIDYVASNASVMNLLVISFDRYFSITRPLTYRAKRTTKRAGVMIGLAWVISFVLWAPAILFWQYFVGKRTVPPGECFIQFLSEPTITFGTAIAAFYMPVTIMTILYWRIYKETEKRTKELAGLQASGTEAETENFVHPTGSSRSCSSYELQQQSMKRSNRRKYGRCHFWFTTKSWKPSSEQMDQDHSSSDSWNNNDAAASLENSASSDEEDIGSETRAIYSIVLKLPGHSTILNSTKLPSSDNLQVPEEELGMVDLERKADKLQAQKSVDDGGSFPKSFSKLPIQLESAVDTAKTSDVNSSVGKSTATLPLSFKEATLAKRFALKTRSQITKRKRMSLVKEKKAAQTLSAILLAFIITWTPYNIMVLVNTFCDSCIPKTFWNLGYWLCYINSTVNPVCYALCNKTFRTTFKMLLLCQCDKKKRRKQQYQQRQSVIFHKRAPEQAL
Sequence of rat M3 (P08483 whole entry): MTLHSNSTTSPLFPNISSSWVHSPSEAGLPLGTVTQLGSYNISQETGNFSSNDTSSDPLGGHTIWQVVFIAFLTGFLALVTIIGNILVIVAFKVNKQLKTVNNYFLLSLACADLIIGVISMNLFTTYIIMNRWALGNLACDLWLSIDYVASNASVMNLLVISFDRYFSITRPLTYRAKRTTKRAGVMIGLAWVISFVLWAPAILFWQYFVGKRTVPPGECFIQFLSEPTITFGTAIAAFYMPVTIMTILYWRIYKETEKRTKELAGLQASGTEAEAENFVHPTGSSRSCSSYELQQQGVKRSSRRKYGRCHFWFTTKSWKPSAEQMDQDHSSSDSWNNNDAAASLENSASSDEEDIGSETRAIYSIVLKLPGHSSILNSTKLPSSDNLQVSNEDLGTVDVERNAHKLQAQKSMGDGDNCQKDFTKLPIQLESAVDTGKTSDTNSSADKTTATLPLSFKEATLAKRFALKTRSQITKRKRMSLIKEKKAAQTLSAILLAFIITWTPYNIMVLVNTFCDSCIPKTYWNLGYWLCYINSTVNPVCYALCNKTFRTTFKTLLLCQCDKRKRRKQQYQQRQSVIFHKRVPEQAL

CCN(C(=O)C1CCN(S(=O)(=O)c2ccc3[nH]ncc3c2)CC1)[C@@H]1CCc2ccccc21 [Compound 8, N-Ethyl-N-[(1R)-indan-1-yl]-1-(1H-indazol-5-ylsulfonyl)-piperidine-4-carboxamide]
fraction unbound [1]: 0.019
EC50 ([2]; hM5 EC50, PAM, functional calcium assay, n = 3): 481 nM
EC50 ([2]; hM5 pEC50 ± SEM, PAM, functional calcium assay, n = 3): 457 nM
Kp [3]: 0.17
Kp uu [3]: 0.07
metabolism in MetID studies [4]: extensive oxidative metabolism
rM5 % ACh Max ([5]; PAM): 63% ± 3%
EC50 ([5]; rM5 EC50, PAM): 409 nM
EC50 ([5]; rM5 pEC50 ± SEM, PAM): 380 nM
predicted hepatic clearance CLhep, human [6]: 20.8 mL/min/kg
fraction unbound [7]: 0.017
fraction unbound [8]: 0.043

CCCN(C(=O)C1CCN(S(=O)(=O)c2ccc3[nH]ncc3c2)CC1)[C@@H]1CCc2c(F)cccc21 [Compound 18g]
selectivity for M5 versus M3 ([9]; M5-preferring PAM): 10 fold
human M3 % ACh Max ([9]; PAM activity): 71 % ACh Max
EC50 ([9]; read-out: human M3 EC50, PAM activity): 466 nM
human M2 PAM activity [10]: inactive
hM5 % ACh Max [2, 18]: 74 % ACh Max and 74±6 % ACh Max
hM5 pEC50 ± SEM [2, 18]: 7.46±0.15
increase in M5 PAM potency relative to 18a ([2]; hM5): > 10 fold
EC50 ([2]; read-out: hM5 EC50, PAM, functional calcium assay, n = 3): 41 nM
rM5 % ACh Max ([5]; PAM): 76 % ACh Max and 76 ± 7 % ACh Max
rM5 pEC50 ± SEM ([5]; PAM): 7.13 ± 0.04
EC50 ([5]; read-out: rM5 EC50, PAM): 74 nM
selectivity for M5 versus M1 ([11]; M5-preferring PAM): 20 fold
human M1 % ACh Max ([11]; PAM activity): 67 % ACh Max
EC50 ([11]; read-out: human M1 EC50, PAM activity): 1030 nM
rat M1 % ACh Max [12]: 69 % ACh Max
EC50 ([12]; read-out: rat M1 EC50): 904 nM
rat M3 % ACh Max [13]: 51 % ACh Max
EC50 ([13]; read-out: rat M3 EC50): 772 nM
rat M2 PAM activity [14]: inactive
rat M4 % ACh Max [15]: 49 % ACh Max
EC50 ([15]; read-out: rat M4 EC50): 3910 nM
human M4 PAM activity [16]: inactive

CCN(Cc1ccccc1C(F)(F)F)C(=O)C1CCN(S(=O)(=O)c2ccc3[nH]ncc3c2)CC1 [ML380, 1-((1H-indazol-5-yl)sulfonyl)-N-ethyl-N-(2-(trifluoromethyl)benzyl)piperidine-4-carboxamide, reference compound]
rightward shift in M5 PAM potency ([2]; FDSS7000 versus FlexStation II conditions): ~ 5 fold
EC50 ([2]; hM5 EC50, PAM, 384-well FDSS7000): 1100 nM
EC50 [17]: 190 nM
